OX1R antag-1 = blocks the human orexin 1 receptor; O43613; OX1R-expressing cells, FRET antagonist read-out; inhibition, % at 6.6 µM; 330,000 compounds, 1.8% hits; in the data active means inhibition mostly above about 38%, no sharp cut-off; inactive means mostly below about 40%
Target sequence (O43613 whole entry, looked up): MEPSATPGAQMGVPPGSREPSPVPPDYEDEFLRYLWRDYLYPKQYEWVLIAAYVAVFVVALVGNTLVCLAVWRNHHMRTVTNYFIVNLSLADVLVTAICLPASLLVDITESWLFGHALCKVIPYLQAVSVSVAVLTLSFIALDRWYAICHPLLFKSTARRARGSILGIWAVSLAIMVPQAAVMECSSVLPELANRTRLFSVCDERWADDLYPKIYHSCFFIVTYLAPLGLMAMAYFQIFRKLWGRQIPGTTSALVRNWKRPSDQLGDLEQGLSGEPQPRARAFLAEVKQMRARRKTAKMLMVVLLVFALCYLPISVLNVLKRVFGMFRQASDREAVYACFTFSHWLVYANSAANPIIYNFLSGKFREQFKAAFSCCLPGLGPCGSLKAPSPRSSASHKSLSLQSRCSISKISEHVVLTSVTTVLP
CHO parental Ca = counter-screen: ATP calcium response change in parental CHO cells. parental CHO-K1, ATP-induced calcium, Fluo-8 fluorescence. 330,000 compounds, 0.63% hits. inhibition, % at 5.6 µM;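 active means inhibition above that plate's mean sample inhibition plus 3 SD, cut at about 26% in these data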
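Material – parental CHO cells · Reagent – ATP stimulus · Compound – single nominal dose of 5.6 µM per compound · Detection – Fluo-8 fluorescence · Read-out basis – percent inhibition of calcium signal · Controls – ATP-challenged DMSO wells low, unchallenged DMSO wells high · Repeats – no replicates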
OX1R antag-2 = antagonists of human orexin 1 receptor; O43613; CHO/OX1R cells, Fluo-8 calcium fluorescence, orexin A; inhibition, % at 5 µM; 330,000 compounds, 0.43% hits; AID 434989;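 active means inhibition above its plate's threshold, mean inhibition of all tested compounds on the plate plus 3 SD, cut at about 37% in these data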
GalR3 antag = blocks the human galanin receptor 3 | O60755 | HEK293 GalR3-CNG cAMP membrane potential fluorescence; galR3 body fused to GalR1 C-terminus | inhibition, % at 3 µM | 360,000 compounds, 0.44% hits | AID 651719;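 active means inhibition above the screen-wide average plus 3 SD, cut at about 13% in these data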;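 further: forskolin and galanin both at EC90 stimulate the cells; cAMP rise reported by CNG channel membrane potential dye signal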
TAAR1 agonist = agonists of human TAAR1; Q96RJ0; CHO RD-HGA16 TAAR1, Fluo-8 calcium fluorescence; vehicle wells 0%, saturating PEA agonist 100%; activation, % at 3 µM; 360,000 compounds, 0.99% hits; AID 624467;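 active means activation above the mean activation of all test compounds in the run plus 3 SD, cut at about 38% in these data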
Target sequence (Q96RJ0 whole entry, looked up): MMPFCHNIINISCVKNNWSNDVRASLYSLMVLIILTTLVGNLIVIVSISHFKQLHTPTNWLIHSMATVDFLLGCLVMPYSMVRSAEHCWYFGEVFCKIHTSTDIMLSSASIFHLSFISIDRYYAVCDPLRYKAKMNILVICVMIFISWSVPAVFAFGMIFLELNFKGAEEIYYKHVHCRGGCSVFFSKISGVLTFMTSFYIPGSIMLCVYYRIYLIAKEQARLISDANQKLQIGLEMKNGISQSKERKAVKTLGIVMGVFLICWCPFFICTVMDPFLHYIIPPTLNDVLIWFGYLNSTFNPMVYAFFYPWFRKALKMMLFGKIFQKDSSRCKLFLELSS
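Signal – calcium-sensitive Fluo-8 signal, excitation 470-495, emission 515-575 nm · System – RD-HGA16 (CHO) cells co-expressing Gα16 and hTAAR1 · Incubation – 17-24 h seeding, 75 min 37 °C dye, 30 min RT · Compound dosing – 3 µM single concentration · Repeats – no replicates (n 1)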
TAAR1 antag = human TAAR1 antagonism; inhibition, % at 3 µM; AID 624466; CHO RD-HGA16 TAAR1, Fluo-8 calcium fluorescence, antagonist; 360,000 compounds, 1.5% hits; Q96RJ0;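 active means inhibition above a per-plate cutoff, the mean inhibition of test compounds on that plate plus 3 SD, cut at about 49% in these data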
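test system = CHO RD-HGA16 cells bearing hTAAR1 | replication = singlicate | controls = DMSO-only wells and EC80 β-PEA-stimulated wells | reagent = EC80 β-phenethylamine stimulus | read-out basis = percent inhibition of PEA-evoked calcium signal, max/basal emission ratio | schedule = seeding 17-24 h prior, 75-min 37 °C, 30-min RT dye loading | signal = kinetic Fluo-8 calcium fluorescence measurement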
nonsel antag count = nonselective antagonist in TAAR1 antagonist counter-screen. counterscreen cell line, calcium fluorescence, antagonist mode. shares compounds with TAAR1 antag. inhibition, % at 3 µM. 2,400 compounds, 77% hits; in the data active means inhibition above about 22%;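 further: CHO-Ga16 host cells stimulated with ATP at an EC80 level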
TAAR1 antag conf = confirmation of human TAAR1 antagonists; shares compounds with TAAR1 antag; TAAR1-expressing cells, fluorescence antagonist read-out; inhibition, % at 3 µM; 2,400 compounds, 40% hits; in the data active means inhibition above about 49%;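 further: CHO-Ga16 host cells challenged with agonist PEA near its EC80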
Ga16 ag counter = nonselective Ga16 agonist in TAAR1 antagonist counter-screen; shares compounds with TAAR1 antag; Ga16-expressing cells, calcium fluorescence, agonist counterscreen; activation, % at 3 µM; 2,400 compounds, 18% hits; AID 651953; in the data active means activation above about 12%
TAAR1 ag count = activates human TAAR1 in antagonist counter-screen | 2,400 compounds, 2% hits | shares compounds with TAAR1 antag | hTAAR1 cell line, fluorescence activation, agonist mode | activation, % at 3 µM; in the data active means activation above about 37%;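 further: CHO cells stably expressing TAAR1 with calcium dye readout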
Of the large screens only hits and unclear results are named; the others gave an inactive call (follow-up assays come after a bar, where shown). Compounds with a hit are over-represented: about 4.2% of the library has one in this group of screens.

CC(C)N=C1SC(CC(=O)Nc2ccccc2)C(=O)N1C(C)C (stereo not drawn)	TAAR1 antag 57 | nonsel antag count 35 | TAAR1 antag conf inactive | Ga16 ag counter inactive | TAAR1 ag count inactive
CC(C)(C)[C@@H]1COC(=O)[C@H](Cc2ccc(F)cc2)C/C=C\C[C@H](CC(=O)N(CCO)Cc2ccccc2)C(=O)N1	TAAR1 antag 49.9 | nonsel antag count inactive | TAAR1 antag conf inactive | Ga16 ag counter inactive | TAAR1 ag count inactive
Cc1ccc(NC(=O)COn2nnc3ccc(S(=O)(=O)N(C)C)cc32)cc1F	none
Cc1ccc([C@H]2C[C@@H](n3cc(C4CC4)nn3)[C@H](O)CN2C(=O)C2CCCCC2)cc1	none (no result: OX1R antag-1, CHO parental Ca, OX1R antag-2)
NC(=O)C1CCN(C(=O)c2ccc3c(=O)n(Cc4ccco4)c(SCc4ccc([N+](=O)[O-])cc4)nc3c2)CC1	TAAR1 antag 49 | nonsel antag count 31 | TAAR1 antag conf inactive | Ga16 ag counter inactive | TAAR1 ag count inactive
Cc1ccc(C(=O)NCC(=O)OCC(=O)/C=C2\N(C)c3ccccc3C2(C)C)cc1C	TAAR1 antag 58 | nonsel antag count 29 | TAAR1 antag conf inactive | Ga16 ag counter inactive | TAAR1 ag count inactive
N#Cc1cc2c(=O)n3ccccc3nc2n(Cc2cccnc2)c1=O	none
COc1ccc2cc3cc(C(=O)NCc4cccs4)oc3nc2c1	none
Cc1ccc2nc(-c3cccc(SC4CCCCC4)c3)c(NCc3ccccc3)n2c1	TAAR1 antag 84.2 | nonsel antag count 37.0 | TAAR1 antag conf 60.6 | Ga16 ag counter inactive | TAAR1 ag count inactive
CC(C)NC(=O)NC(=O)COC(=O)Cc1ccsc1	none
CC(NC(=O)C(NC(=O)C(Cc1c[nH]c2ccccc12)NC(=O)OC(C)(C)C)C(C)C)C(N)=O (stereo not drawn)	none
CCOc1ccc(NC(=O)Cn2nnc(-c3ccccc3NC(=O)CC)n2)cc1	none
NC(=O)c1nc(C(=O)N2CCN(c3ccccc3)CC2)c2ccccc2n1	none
COC(=O)C1=C(C)N(C)C(=NCc2cccc(C(F)(F)F)c2)NC1c1ccc(C(F)(F)F)cc1 (stereo not drawn)	TAAR1 antag 51 (no result: OX1R antag-1, CHO parental Ca, OX1R antag-2) | nonsel antag count 33 | TAAR1 antag conf inactive | Ga16 ag counter 13 | TAAR1 ag count inactive
c1cc(-c2ccc3c(c2)CCO3)n2cnnc2c1	none (no result: OX1R antag-1, CHO parental Ca, OX1R antag-2)
O=C(N/N=C1\CC2CC=CC12)c1ccc(Br)cc1 (stereo not drawn)	none
O=C(NC1CCCC1)c1cc2c(=O)n3ccccc3nc2s1	none
O=C(CN(C(=O)CCC(=O)Nc1nccs1)c1ccccc1F)NCc1ccc2c(c1)OCO2	none
O=C(Nc1nccs1)c1cn(-c2ccccc2)nc1-c1ccccc1	TAAR1 antag 71.8 | nonsel antag count inactive | TAAR1 antag conf inactive | Ga16 ag counter inactive | TAAR1 ag count inactive
Clc1cccc(-c2nnc(SCc3nc4ccccc4[nH]3)n2Cc2ccco2)c1	none
CCOC(=O)C[n+]1c(C)sc2ccc(OC)cc21	none (no result: GalR3 antag, TAAR1 agonist, TAAR1 antag)
COc1ccc(NC(=O)CN(C)C(=O)c2cc(-c3ccc(Cl)cc3)nc3ccccc23)cc1	TAAR1 antag 67 | nonsel antag count 30 | TAAR1 antag conf inactive | Ga16 ag counter inactive | TAAR1 ag count inactive
Cn1c(SCC(=O)N/N=C/c2cc([N+](=O)[O-])ccc2O)nnc1-c1ccccc1	none
COc1ccc2[nH]c(=O)c(CN(c3ccccc3)S(=O)(=O)c3ccccc3)cc2c1	TAAR1 antag 52 | nonsel antag count 26 | TAAR1 antag conf 52 | Ga16 ag counter inactive | TAAR1 ag count inactive
CC(C)Cn1c(N)c(C(=O)COC(=O)c2cc3ccccc3cc2O)c(=O)n(C)c1=O	none
Fc1ccc(N=c2ssnc2Cl)c(F)c1	none
O=C1N[C@@H](c2ccccc2)COC(=O)[C@@H](Cc2ccc(F)cc2)CC/C=C/C[C@@H]1CC(=O)N(CCO)Cc1ccccc1	none
O=C(N/N=C\c1ccc(COc2ccc([N+](=O)[O-])cc2)o1)c1cccc(Cl)c1	TAAR1 antag 56 | nonsel antag count 26 | TAAR1 antag conf inactive | Ga16 ag counter inactive | TAAR1 ag count inactive
CC(C)C(=O)NC(=S)Nc1ccccc1N1CCN(C(=O)c2ccc(Cl)cc2)CC1	TAAR1 antag 81 | nonsel antag count 38 | TAAR1 antag conf 58 | Ga16 ag counter 14 | TAAR1 ag count inactive
CCCSc1nnc(CSc2nc3nc(C)cc(C)n3n2)o1	none
N#Cc1cc(C#N)c(N2CCN(c3cccc(Cl)n3)CC2)nc1N	TAAR1 antag 57.9 | nonsel antag count 33.7 | TAAR1 antag conf 49.2 | Ga16 ag counter 19.4 | TAAR1 ag count inactive
Cc1cc(C)cc(NC(=O)Nc2ccc3c(c2)N(C)C(=O)CS3)c1	CHO parental Ca 34.0, TAAR1 antag 82.3 | nonsel antag count 42.8 | TAAR1 antag conf 51.0 | Ga16 ag counter inactive | TAAR1 ag count inactive
COc1ccc([N+](=O)[O-])c2c(=O)ccoc12	none
COC(=O)C1=C(C)N(Cc2ccc(F)cc2)C(=S)NC1c1cccc(OC)c1 (stereo not drawn)	TAAR1 antag 57 (no result: OX1R antag-1, CHO parental Ca, OX1R antag-2) | nonsel antag count 24 | TAAR1 antag conf inactive | Ga16 ag counter inactive | TAAR1 ag count inactive
COc1ccc(CCn2c(C)cc(C(=O)CSc3nc(N)cc(=O)[nH]3)c2C)cc1	TAAR1 antag 51 | nonsel antag count 37 | TAAR1 antag conf inactive | Ga16 ag counter inactive | TAAR1 ag count inactive
CC(/C=N/NC(=O)c1cccnc1)=C\c1ccccc1	none
Cc1nc(N2CCN(Cc3ccc4c(c3)OCO4)CC2)c2oc3ccccc3c2n1	TAAR1 antag 72 (no result: OX1R antag-1, CHO parental Ca, OX1R antag-2) | nonsel antag count inactive | TAAR1 antag conf inactive | Ga16 ag counter inactive | TAAR1 ag count inactive
Cc1cc(C)nc(SCc2cc(=O)c(OC(=O)c3ccco3)co2)n1	none
CCCN1C(=O)c2cc(C(=O)Nc3ccccc3OC)ccc2C1Nc1ccccc1OC (stereo not drawn)	TAAR1 antag 60 | nonsel antag count 29 | TAAR1 antag conf inactive | Ga16 ag counter inactive | TAAR1 ag count inactive

Screening data from PubChem BioAssay.
